Assay results taken from ChEMBL document CHEMBL1151420 (Antimicrob Agents Chemother, 2007).
Converted amounts (≈) assume the structure as drawn.

Assays:
Equid alphaherpesvirus 1 = assay: Antiviral activity against EHV1 assessed as inhibition of plaque formation; type: functional, organism-based
Equus caballus [1] = organism: Equus caballus; assay: Renal toxicity in horse assessed as changes in urea level; type: organism-based; settings: in vivo
How it was run: (§1)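 Blood was drawn once daily on the day before, the day of, and the day after drug administration. Plasma urea and creatinine were measured to assess kidney function.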

Equus caballus [2] = organism: Equus caballus; assay: Renal toxicity in horse assessed as changes in creatinine level; type: organism-based; settings: in vivo; how it was run: as §1
[3] = Plasma concentration in horse at 20 mg/kg, po administered as single dose after 5 hrs; type: ADME, organism-based, Equus caballus; parameters: dose 20 mg/kg, route oral
How it was run: (§2)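 Single 20 mg/kg dose of crushed tablets suspended in 100 ml tap water, given by nasogastric tube and flushed with at least 200 ml water. Plasma sampled from 20 min to 30 h. Total concentration measured by HPLC-fluorescence (LOQ 50 ng/ml). Noncompartmental analysis; absolute F was calculated against the i.v. data.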

[4] = Cmax in horse at 10 mg/kg, iv after 15 mins; type: ADME, organism-based, Equus caballus; parameters: dose 10 mg/kg, route intravenous; settings: in vivo
[5] = Oral bioavailability in horse at 20 mg/kg administered as single dose; type: ADME, organism-based, Equus caballus; settings: in vivo; how it was run: as §2
[6] = Solubility at pH 2.3 to 9.2; type: physicochemical; settings: buffer
[7] = Distribution coefficient, log P of the compound; type: physicochemical; settings: octanol/water
[8] = Cmax in iv dosed adult horse; type: ADME, organism-based, Equus caballus; parameters: route intravenous; settings: in vivo
[9] = Mean residence time in iv dosed adult horse; type: ADME, organism-based, Equus caballus; settings: in vivo
[10] = Total Cmax in horse at 10 mg/kg, iv after 1 hr by two-compartmental study; type: ADME, organism-based, Equus caballus; parameters: dose 10 mg/kg, route intravenous; settings: in vivo
Equus caballus [11] = assay: fCmax in horse at 10 mg/kg, iv after 1 hr by three-compartmental study; type: ADME, organism-based; parameters: dose 10 mg/kg, route intravenous; settings: in vivo
Equus caballus [12] = assay: fAUC in horse at 10 mg/kg, iv after 1 hr by three-compartmental study; type: ADME, organism-based; parameters: dose 10 mg/kg, route intravenous; settings: in vivo
[13] = Total mean residence time in horse at 10 mg/kg, iv after 1 hr by two-compartmental study; type: ADME, organism-based, Equus caballus; parameters: dose 10 mg/kg, route intravenous; settings: in vivo
[14] = Free mean residence time in horse at 10 mg/kg, iv after 1 hr by three-compartmental study; type: ADME, organism-based, Equus caballus; parameters: dose 10 mg/kg, route intravenous; settings: in vivo
Equus caballus [15] = assay: fCmax in horse at 20 mg/kg, po administered as single dose; type: ADME, organism-based; parameters: dose 20 mg/kg, route oral; settings: in vivo
How it was run: (§3)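 Horses (six, A–F) were dosed once intragastrically by nasogastric tube with 20 mg/kg of crushed tablets suspended in 100 ml tap water, followed by a ≥200 ml water flush. Heparinized plasma was sampled at 0 and from 20 min to 30 h and stored at –70°C. Unbound drug was isolated by 30 kDa ultrafiltration with ganciclovir internal standard and measured by LC-MS/MS (LOQ 5 ng/ml). Parameters were derived noncompartmentally.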

Equus caballus [16] = assay: fAUC in horse at 20 mg/kg, po administered as single dose; type: ADME, organism-based; parameters: dose 20 mg/kg, route oral; settings: in vivo; how it was run: as §3

Compound	EC50 (Equid alphaherpesvirus 1) [µg/mL]	Activity (Equus caballus [1])	Activity (Equus caballus [2])	concentration at 5 h [3] [ng/mL]	Cmax [4] [ng/mL]	bioavailability [5] [%]	solubility [6] [µg/mL]	logP [7]	Cmax [8] [ng/mL]	MRT [9] [h]	Cmax [10] [ng/mL]	fCmax (Equus caballus [11]) [µg/mL]	fAUC (Equus caballus [12]) [ng·h/mL]	MRT [13] [h]	MRT [14] [h]	fCmax (Equus caballus [15]) [µg/mL]	fAUC (Equus caballus [16]) [ng·h/mL]
Nc1nc2c(ncn2COCCO)c(=O)[nH]1 [ACYCLOVIR]	1.7 (≈ 7.55 µM)	Non-toxic	Non-toxic	50	46200	2.8	1000 (≈ 4440 µM)	-1.59	10400	7.09	10700	10.5	24600	5.38	23.1	0.4	3530
CC(C)[C@H](N)C(=O)OCCOCn1cnc2c(=O)[nH]c(N)nc21 [VALACYCLOVIR]																4.76	14900
